Published values from different studies.
Protocols differ between the studies behind these lines.
Effect on: microbial growth

| Compound | organism | test | system | conditions | MIC |
| --- | --- | --- | --- | --- | --- |
| O=C1NC(=S)N/C1=C\c1ccc(-c2ccc(N(c3ccccc3)c3ccccc3)cc2)c2ccccc12 | Streptococcus mutans | broth dilution | ATCC25175 |  | > 1000 µg/mL |
| Cc1ncc([N+](=O)[O-])n1CCO | Bifidobacterium | agar dilution |  | 48 h | > 16 µg/mL |
| CCCCCCC/C=C/C(=O)N1C(=O)/C(=C(\O)C2CCNCC2)C(=O)C1CC(C)C (stereo not drawn) | Stenotrophomonas maltophilia |  | ATCC13637 |  | 25 µg/mL |
| O=C1NC(=S)N/C1=C\c1c2ccccc2c(-c2ccc(N(c3ccccc3)c3ccccc3)cc2)c2ccccc12 | Streptococcus pyogenes | broth dilution | ATCC19615 |  | > 1000 µg/mL |
| O=C(O)c1cn(C2CC2)c2cc(N3CCNCC3)c(F)cc2c1=O | Klebsiella aerogenes |  | DSM30053 |  | 0.125 µg/mL |
| CCCCCCC/C=C/C(=O)N1C(=O)/C(=C(\O)c2ccc(O)cc2)C(=O)C1CC(C)C (stereo not drawn) | Stenotrophomonas maltophilia |  | ATCC13637 |  | 200 µg/mL |
| O=C1NC(=S)S/C1=C\c1ccc(-c2ccc(N(c3ccccc3)c3ccccc3)cc2)cc1 | Streptococcus pyogenes | broth dilution | ATCC19615 |  | 1000 µg/mL |
| CNC(=O)c1cc(Oc2ccc(NC(=O)Nc3ccc(Cl)c(C(F)(F)F)c3)cc2)ccn1 | Klebsiella aerogenes |  | DSM30053 |  | > 100 µM |
| CN[C@H](CC(C)C)C(=O)N[C@H]1C(=O)N[C@@H](CC(N)=O)C(=O)N[C@H]2C(=O)N[C@H]3C(=O)N[C@H](C(=O)N[C@H](C(=O)O)c4cc(O)cc(O)c4-c4cc3ccc4O)[C@H](O)c3ccc(c(Cl)c3)Oc3cc2cc(c3O[C@@H]2O[C@H](CO)[C@@H](O)[C@H](O)[C@H]2O[C@H]2C[C@](C)(N)[C@H](O)[C@H](C)O2)Oc2ccc(cc2Cl)[C@H]1O | Streptococcus mutans | broth dilution | ATCC25175 |  | 0.98 µg/mL |
| O=c1[nH]c(NCc2ccc(Cl)c(Cl)c2)nc2ncn(CCN3CCOCC3)c12 | Bifidobacterium | agar dilution |  | 48 h | > 32 µg/mL |
| O=C1NC(=S)S/C1=C\c1ccc(-c2ccc(N(c3ccccc3)c3ccccc3)cc2)c2ccccc12 | Streptococcus pyogenes | broth dilution | ATCC19615 |  | 1000 µg/mL |
| CCCCCCC/C=C/C(=O)N1C(=O)/C(=C(/C)O)C(=O)C1CCC(=O)O (stereo not drawn) | Stenotrophomonas maltophilia |  | ATCC13637 |  | 200 µg/mL |
| C[C@@H](O)[C@H]1C(=O)N2C(C(=O)O)=C(S[C@@H]3CN[C@H](C(=O)N(C)C)C3)[C@H](C)[C@H]12 | Stenotrophomonas maltophilia | broth dilution |  | clinical isolate | > 64 µg/mL |
| C/C(=C\c1ccc(C#N)cc1)C(=O)Nc1ccc(C(=O)N[C@@H](CC(N)=O)C(=O)Nc2ccc(C(=O)Nc3ccc(C(=O)Nc4ccc(C(=O)O)cc4)c(O)c3OC(C)C)cc2)cc1 | Klebsiella aerogenes |  | DSM30053 |  | 0.25 µg/mL |
| CCCCCCC/C=C/C(=O)N1C(=O)/C(=C(\O)c2ccc(OCOCCOC)cc2)C(=O)C1CC(C)C (stereo not drawn) | Stenotrophomonas maltophilia |  | ATCC13637 |  | 200 µg/mL |
